Measured values from publication PMC12377187 (RSC Advances, 2025).
Where two headings read alike, the source gives them in different places.

Assays:
[1] = test system: MDA-MB-231 – human breast cancer cell line; assay: MTT cytotoxicity, MDA-MB-231 cell line; format: cell-based; details: MDA-MB-231, 72 h, read-out: IC50 MDA-MB-231
Procedure, shortened: (§1)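 Cells seeded at 5000 per well in Eagle's MEM with 10% fetal calf serum, 2 mM L-glutamine, penicillin and streptomycin, then pre-incubated 24 h at 37 °C, 5% CO2. A concentration series of test compound in DMSO, with a reference drug, was applied for 72 h. MTT added for 4 h at 37 °C, formazan dissolved in ethanol, OD read at 570 nm. Inhibition calculated against blank and control absorbances.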

[2] = test system: RD – rhabdomyosarcoma cell line; assay: MTT cytotoxicity, RD cell line; format: cell-based; details: 72 h
Procedure, shortened: as §1

[3] = test system: SW620 cell line; details: cited from earlier work
[4] = test system: HT-29 cell line; details: cited from earlier work
[5] = Rhabdomyosarcoma cell, read-out: IC50 RD, MTT, 72 h, mean ± SD
[6] = read-out: IC50 RD, MTT, mean ± SD

SMILES | IC50 [1] | IC50 [2, 5] | IC50 [2, 6] | inhibitory activity against SW620 [3] | inhibitory activity against HT-29 [4]
O=c1c2cc(Cl)ccc2nc(-c2ccccc2)n1N=Cc1ccc([N+](=O)[O-])cc1 [Compound 2, 6-Chloro-3-((4-nitrobenzylidene)amino)-2-phenyl-4(3H)-quinazolone] | 104 ± 3.63 µM | 151 ± 2.06 µM | – | – | –
O=c1c2cc(Cl)ccc2nc(-c2ccccc2)n1N=Cc1ccc(Cl)c(Cl)c1 [Compound 3, 6-Chloro-3-((3,4-dichlorobenzylidene)amino)-2-phenyl-4(3H)-quinazolone] | 91.5 ± 1.47 µM | 246 ± 24.3 µM | – | – | –
O=c1c2cc(Cl)ccc2nc(-c2ccccc2)n1N=Cc1ccc(F)cc1 [Compound 4, 6-Chloro-3-((4-fluorobenzylidene)amino)-2-phenyl-4(3H)-quinazolone] | 21.6 ± 1.11 µM | 235 ± 8.29 µM | – | – | –
O=c1c2cc(Cl)ccc2nc(-c2ccccc2)n1N=Cc1c(F)cccc1Cl [Compound 5, 6-Chloro-3-((2-chloro-6-fluorobenzylidene)amino)-2-phenyl-4(3H)-quinazolone] | 148 ± 5.64 µM | 14.7 ± 0.68 µM | – | – | –
O=c1c2cc(Cl)ccc2nc(-c2ccccc2)n1N=Cc1ccc2c(c1)OCO2 [Compound 6, 3-((Benzo[d][1,3]dioxol-5-ylmethylene)amino)-6-chloro-2-phenyl-4(3H)-quinazolone] | 10.6 ± 0.67 µM | 50 to 55 µM | 54.5 ± 0.81 µM | – | –
O=c1c2cc(Cl)ccc2nc(-c2ccccc2)n1N=Cc1ccc(Br)cc1O [Compound 7, 3-((4-Bromo-2-hydroxybenzylidene)amino)-6-chloro-2-phenyl-4(3H)-quinazolone] | 8.79 ± 0.34 µM | 50 to 55 µM | 51.6 ± 1.19 µM | – | –
CN(C)c1ccc(C=Nn2c(-c3ccccc3)nc3ccc(Cl)cc3c2=O)cc1 [Compound 8, 6-Chloro-3-((4-(dimethylamino)benzylidene)amino)-2-phenyl-4(3H)-quinazolone] | 101 ± 3.75 µM | 198 ± 18.9 µM | – | – | –
O=c1c2cc(Cl)ccc2nc(-c2ccccc2)n1N=Cc1cccc(O)c1 [Compound 9, 6-Chloro-3-((3-hydroxybenzylidene)amino)-2-phenyl-4(3H)-quinazolone] | 84.4 ± 1.26 µM | 254 ± 14.2 µM | – | – | –
CCOc1ccc(C=Nn2c(-c3ccccc3)nc3ccc(Cl)cc3c2=O)cc1O [Compound 10, 6-Chloro-3-((4-ethoxy-3-hydroxybenzylidene)amino)-2-phenyl-4(3H)-quinazolone] | 85.5 ± 2.32 µM | 430 ± 72.9 µM | – | – | –
O=c1c2cc(Cl)ccc2nc(-c2ccccc2)n1N=Cc1ccc(Cl)cc1Cl [Compound 11, 6-Chloro-3-((2,4-dichlorobenzylidene)amino)-2-phenyl-4(3H)-quinazolone] | 99.4 ± 1.76 µM | 251 ± 25.5 µM | – | – | –
O=c1c2cc(Cl)ccc2nc(-c2ccccc2)n1N=Cc1ccccc1Cl [Compound 12, 6-Chloro-3-((2-chlorobenzylidene)amino)-2-phenyl-4(3H)-quinazolinone] | 321 ± 51.8 µM | 126 ± 6.2 µM | – | – | –
COc1ccc(C=Nn2c(-c3ccccc3)nc3ccc(Cl)cc3c2=O)cc1OC [Compound 13, 6-Chloro-3-((3,4-dimethoxybenzylidene)amino)-2-phenyl-4(3H)-quinazolone] | 139 ± 4.04 µM | 130 ± 10.4 µM | – | – | –
O=c1c2cc(Cl)ccc2nc(-c2ccccc2)n1N=Cc1cccnc1 [Compound 14, 6-Chloro-2-phenyl-3-((pyridin-3-ylmethylene)amino)-4(3H)-quinazolone] | 262 ± 43.9 µM | 136 ± 17 µM | – | – | –
O=c1c2cc(Cl)ccc2nc(-c2ccccc2)n1N=Cc1ccco1 [Compound 15, 6-Chloro-3-((furan-2-ylmethylene)amino)-2-phenyl-4(3H)-quinazolone] | 56.6 ± 5.37 µM | 38.6 ± 1.07 µM | – | – | –
O=c1c2cc(Cl)ccc2nc(-c2ccccc2)n1N=Cc1cccc([N+](=O)[O-])c1 [Compound 16, 6-Chloro-3-((3-nitrobenzylidene)amino)-2-phenyl-4(3H)-quinazolone] | 301 ± 27.1 µM | 82.3 ± 1.99 µM | – | – | –
CCOc1ccc(C=Nn2c(-c3ccccc3)nc3ccc(Cl)cc3c2=O)cc1 [Compound 17, 6-Chloro-3-((4-ethoxybenzylidene)amino)-2-phenyl-4(3H)-quinazolone] | 194 ± 8.83 µM | 376 ± 8.08 µM | – | – | –
COc1cccc(C=Nn2c(-c3ccccc3)nc3ccc(Cl)cc3c2=O)c1 [Compound 18, 6-Chloro-3-((3-methoxybenzylidene)amino)-2-phenyl-4(3H)-quinazolone] | 329 ± 47.2 µM | 84.8 ± 9.35 µM | – | – | –
O=c1c2cc(Cl)ccc2nc(-c2ccccc2)n1N=Cc1ccccc1O [Compound 19, 6-Chloro-3-((2-hydroxybenzylidene)amino)-2-phenyl-4(3H)-quinazolone] | 37.5 ± 0.63 µM | 51.1 ± 0.99 µM | – | – | –
COc1ccc(C=Nn2c(-c3ccccc3)nc3ccc(Cl)cc3c2=O)cc1O [Compound 20, 6-Chloro-3-((3-hydroxy-4-methoxybenzylidene)amino)-2-phenyl-4(3H)-quinazolone] | 198 ± 13.3 µM | 48.1 ± 3.97 µM | – | – | –
O=c1c2cc(Cl)ccc2nc(-c2ccccc2)n1N=Cc1ccccc1 [Compound 21, 3-(Benzylideneamino)-6-chloro-2-phenyl-4(3H)-quinazolone] | 121 ± 9.35 µM | 143 ± 12.7 µM | – | – | –
CC(=O)O[C@H]1C(=O)[C@@]2(C)[C@H]([C@H](OC(=O)c3ccccc3)[C@]3(O)C[C@H](OC(=O)[C@H](O)[C@@H](NC(=O)c4ccccc4)c4ccccc4)C(C)=C1C3(C)C)[C@]1(OC(C)=O)CO[C@@H]1C[C@@H]2O [PTX, paclitaxel, reference compound] | 0.04 ± 0.02 µM | 0.58 ± 0.01 µM | – | – | –
O=c1[nH]cc(F)c(=O)[nH]1 [fluorouracil] | – | – | – | 57.3% | 34.1%
